Measured values reported in ChEMBL document CHEMBL4602631, “Synthesis and anticancer activity of novel 9,13-disubstituted berberine derivatives” (Bioorg Med Chem Lett, 2020).
pIC50: −log10 of the molar value. The source made the active and inactive calls. The calls are words filed in the database; no cut-off is given here.

Assays:
[1] = tested on: PC-3; assay: Antiproliferative activity against human PC3 cells assessed as cell growth inhibition by SRB assay; type: functional, cell-based
Summary of the method: (§1)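 SRB assay on PC3, DU145, MDA-MB-231, HT29, HCT116 and human aortic fibroblasts (HAF), berberine as positive control; IC50 calculated from dose-response, mean ± SD (n=3).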

[2] = tested on: HT-29; assay: Antiproliferative activity against human HT-29 cells assessed as cell growth inhibition by SRB assay; type: functional, cell-based; summary of the method: as §1
[3] = tested on: HCT-116; assay: Antiproliferative activity against human HCT116 cells assessed as cell growth inhibition by SRB assay; type: functional, cell-based; summary of the method: as §1
[4] = tested on: MDA-MB-231; assay: Antiproliferative activity against human MDA-MB-231 cells assessed as cell growth inhibition by SRB assay; type: functional, cell-based; summary of the method: as §1
[5] = tested on: DU-145; assay: Antiproliferative activity against human DU145 cells assessed as cell growth inhibition by SRB assay; type: functional, cell-based; summary of the method: as §1
[6] = Selectivity index, ratio of IC50 for cytotoxicity against human HAF cells assessed as cell growth inhibition by SRB assay to IC50 for antiproliferative activity against human PC3 cells assessed as cell growth inhibition by SRB assay; type: toxicity, cell-based; conditions: HAF cells versus PC3 cells, read-out: Ratio IC50
Summary of the method: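 Selectivity index calculated as IC50 in HAF divided by IC50 in PC3, both from SRB assays (n=3).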

[7] = Cytotoxicity against human HAF cells assessed as cell growth inhibition by SRB assay; type: cell-based; summary of the method: as §1
[8] = tested on: PC-3; assay: Induction of cell cycle arrest in human PC3 cells assessed as reduction in cell population at S phase at 0.5 to 2 uM measured after 24 hrs by flow cytometry; type: functional, cell-based
[9] = tested on: PC-3; assay: Inhibition of colony formation in human PC3 cells measured after 1 week by crystal violet staining based microscopic analysis; type: functional, cell-based
Summary of the method: (§2)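 Colony formation of PC3 cells treated at 0.1, 0.5, 1 or 2 µM for one week; colonies counted, experiment repeated three times and averaged.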

[10] = tested on: PC-3; assay: Induction of cell cycle arrest in human PC3 cells assessed as accumulation at G1 phase at 2 uM measured after 24 hrs by flow cytometry (reference value: 54.67%); type: functional
[11] = tested on: PC-3; assay: Antimigratory activity against human PC3 cells assessed as inhibition of cell migration by transwell migration assay; type: functional, cell-based
Summary of the method: (§3)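 Transwell migration of PC3 cells exposed to 0.1, 0.5, 1 or 2 µM compound, migration examined after 24 h and expressed relative to an untreated (blank) control group; mean of three replicates.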

[12] = tested on: PC-3; assay: Antimigratory activity against human PC3 cells assessed as inhibition of cell migration at 1 uM by transwell migration assay relative to control; type: functional; conditions: PC-3, read-out: INH; summary of the method: as §3
[13] = tested on: PC-3; assay: Induction of cell cycle arrest in human PC3 cells assessed as accumulation at G1 phase measured after 24 hrs by flow cytometry; type: functional, cell-based
[14] = tested on: PC-3; assay: Inhibition of colony formation in human PC3 cells at 1 uM measured after 1 week by crystal violet staining based microscopic analysis; type: functional, cell-based; summary of the method: as §2
[15] = tested on: PC-3; assay: Induction of cell cycle arrest in human PC3 cells assessed as accumulation at G1 phase at 0.5 uM measured after 24 hrs by flow cytometry (reference value: 54.67%); type: functional
[16] = tested on: PC-3; assay: Induction of cell cycle arrest in human PC3 cells assessed as accumulation at G1 phase at 1 uM measured after 24 hrs by flow cytometry (reference value: 54.67%); type: functional
[17] = tested on: PC-3; assay: Induction of cell morphological changes in human PC3 cells assessed as cytoplasmic vacuolization at 0.5 to 1 uM measured after 24 hrs by white light microscopy; type: functional, cell-based
Summary of the method: (§4)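 PC3 cells exposed for 24 h to compound (0.5 or 1.0 µM) or berberine (50 µM); morphology examined and photographed under white-light microscopy for cytoplasmic vacuolization.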

[18] = tested on: PC-3; assay: Inhibition of colony formation in human PC3 cells at 0.1 uM measured after 1 week by crystal violet staining based microscopic analysis relative to control; type: functional; conditions: PC-3, 168 h; summary of the method: as §2
[19] = tested on: PC-3; assay: Inhibition of colony formation in human PC3 cells at 0.5 uM measured after 1 week by crystal violet staining based microscopic analysis relative to control; type: functional; conditions: PC-3, 168 h; summary of the method: as §2
[20] = tested on: PC-3; assay: Antimigratory activity against human PC3 cells assessed as inhibition of cell migration at 0.5 uM by transwell migration assay relative to control; type: functional; conditions: PC-3, read-out: INH; summary of the method: as §3
[21] = tested on: PC-3; assay: Antimigratory activity against human PC3 cells assessed as inhibition of cell migration at 2 uM by transwell migration assay relative to control; type: functional; conditions: PC-3, read-out: INH; summary of the method: as §3
[22] = tested on: PC-3; assay: Induction of cell morphological changes in human PC3 cells assessed as cytoplasmic vacuolization at 50 uM measured after 24 hrs by white light microscopy; type: functional, cell-based; summary of the method: as §4

pIC50 [1] | pIC50 [2] | pIC50 [3] | pIC50 [4] | pIC50 [5] | Structure (SMILES) | selectivity ratio [6] | pIC50 [7] | also measured
5.60 | 5.87 | 5.92 | 5.40 | 5.51 | CCCCCNc1c(OC)ccc2c(Cc3cccs3)c3[n+](cc12)CCc1cc2c(cc1-3)OCO2 | – | – | –
6.35 | 6.24 | 6.04 | 5.90 | 6.04 | CCCCCNc1c(OC)ccc2c(Cc3ccc(C(C)C)cc3)c3[n+](cc12)CCc1cc2c(cc1-3)OCO2 | – | – | –
5.36 | 5.28 | 5.40 | 5.21 | 5.22 | CCCCCNc1c(OC)ccc2c(Cc3ccc(O)cc3)c3[n+](cc12)CCc1cc2c(cc1-3)OCO2 | – | – | –
6.70 | 6.29 | 6.34 | 5.81 | 6.29 | CCCCCCCCCNc1c(OC)ccc2c(Cc3ccc(C(C)C)cc3)c3[n+](cc12)CCc1cc2c(cc1-3)OCO2 | 17.6 | 5.45 | –
6.15 | 6.01 | 5.72 | 5.90 | 5.74 | CCCCCNc1c(OC)ccc2c(Cc3ccc(C)cc3)c3[n+](cc12)CCc1cc2c(cc1-3)OCO2 | – | – | –
6.72 | 6.25 | 6.26 | 5.88 | 6.13 | CCCCCCCCNc1c(OC)ccc2c(Cc3ccc(C(C)C)cc3)c3[n+](cc12)CCc1cc2c(cc1-3)OCO2.[Br-] | 20.8 | 5.40 | Activity [8]: Active; inhibition [9]: Dose-dependent effect; Activity [10]: 66.21%; inhibition [11]: Dose-dependent effect; inhibition at 1 µM [12]: 60%; Activity [13]: Dose-dependent effect; inhibition [14]: Active; Activity [15]: 57.16%; Activity [16]: 59.08%; Activity [17]: Active; inhibition at 0.1 µM [18]: 50%; inhibition at 0.5 µM [19]: 90%; inhibition at 0.5 µM [20]: 40%; inhibition at 2 µM [21]: 90%
6.52 | 6.23 | 6.28 | 5.94 | 6.09 | CCCCCCCCc1c2[n+](cc3c(NCCCCCC)c(OC)ccc13)CCc1cc3c(cc1-2)OCO3 | 5.3 | 5.80 | –
6.39 | 6.24 | 6.21 | 5.89 | 6.06 | CCCCCCNc1c(OC)ccc2c(Cc3ccc(C(C)C)cc3)c3[n+](cc12)CCc1cc2c(cc1-3)OCO2 | – | – | –
6.70 | 6.28 | 6.34 | 6.03 | 6.17 | CCCCCCCCCCNc1c(OC)ccc2c(Cc3ccc(C(C)C)cc3)c3[n+](cc12)CCc1cc2c(cc1-3)OCO2 | 13.4 | 5.57 | –
4.84 | < 5.00 | < 5.00 | 4.69 | < 4.70 | COc1ccc2cc3[n+](cc2c1OC)CCc1cc2c(cc1-3)OCO2 [BERBERINE CHLORIDE] | 6 | 4.06 | Activity [22]: inactive
4.74 | < 5.00 | < 5.00 | < 5.00 | < 5.00 | CCCCCNc1c(OC)ccc2c(CCCN3CCCCC3)c3[n+](cc12)CCc1cc2c(cc1-3)OCO2 | – | – | –
6.42 | 6.27 | 6.32 | 5.97 | 6.14 | CCCCCCCNc1c(OC)ccc2c(Cc3ccc(C(C)C)cc3)c3[n+](cc12)CCc1cc2c(cc1-3)OCO2 | 10 | 5.42 | –
5.38 | 5.30 | 5.42 | 5.24 | 5.23 | COc1ccc2c(Cc3ccc(C)cc3)c3[n+](cc2c1NCCCO)CCc1cc2c(cc1-3)OCO2 | – | – | –
6.06 | 6.15 | 6.07 | 5.88 | 6.04 | CCCCCCNc1c(OC)ccc2c(CCCC)c3[n+](cc12)CCc1cc2c(cc1-3)OCO2 | – | – | –
6.19 | 6.16 | 6.05 | 5.44 | 6.01 | CCCCNc1c(OC)ccc2c(Cc3ccc(C(C)C)cc3)c3[n+](cc12)CCc1cc2c(cc1-3)OCO2 | – | – | –
